Test results: ChEMBL document CHEMBL4393678, “Novel Tetrahydroquinazolinamines as Selective Histamine 3 Receptor Antagonists for the Treatment of Obesity” (J Med Chem, 2019)
Calls of active or inactive are those of the source. The rule behind the calls is not given here.

Key:
[1] = biological target: T1, Histamine H2 receptor (Homo sapiens, UniProt P25021); assay: Agonist activity at recombinant human Gs-coupled H2 receptor expressed in HEK293T cells assessed as inhibition of forskolin-stimulated cAMP accumulation at 10 uM preincubated for 10 to 15 followed by forskolin-stimulation by Glo-sensor assay relative to control; format: functional, cell-based; parameters: scale not given: the % may be the effect or the level left
Outline: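 HEK293T cells were transiently co-transfected with GloSensor-22F cAMP plasmid and human H2R plasmid, then held 15–18 h at 37 °C in 5% CO2. Cells were loaded with sodium luciferin (1 mg/ml) for 90 min. Agonist mode used 10 µM compound, with luminescence read directly after 10–15 min. Screening was in triplicate, scored as ≥50% change versus control.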

[2] = biological target: T1, Histamine H2 receptor; assay: Agonist activity at recombinant human Gs-coupled H2 receptor expressed in HEK293T cells assessed as inhibition of forskolin-stimulated cAMP accumulation preincubated for 10 to 15 followed by forskolin-stimulation by Glo-sensor assay; format: functional, cell-based
[3] = biological target: Histamine H3 receptor (Homo sapiens, UniProt Q9Y5N1); assay: (§1) Antagonist activity at recombinant human Gi-coupled H3 receptor expressed in HEK293T cells assessed as reduction in histamine-induced inhibition of forskolin-stimulated cAMP accumulation preincubated for 10 to 15 followed by histamine addition for 10 mins and subsequent forskolin-stimulation by Glo-sensor assay; format: functional, cell-based
[4] = biological target: Histamine H4 receptor (Homo sapiens) (UniProt Q9H3N8); assay: as §1, with “H4” for “H3”, “accumulation at 10 uM” for “accumulation”; format: functional, cell-based
[5] = biological target: Histamine H1 receptor (Homo sapiens) (UniProt P35367); assay: Agonist activity at H1R (unknown origin) expressed in HEK293 cells harboring luc2P/NFAT-RE plasmid at 10 uM after 6 to 8 hrs by luciferase reporter gene assay; format: cell-based
Outline: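 NFAT-RE luciferase assay in HEK293T cells transiently co-transfected with luc2P/NFAT-RE plasmid and receptor plasmid. Cells plated in DMEM and incubated overnight at 37 °C, 5% CO₂. Compounds and reference ligands applied for 6-8 h. Luciferase read after adding Bright-Glo substrate (1 mg/ml final).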

[6] = biological target: D(2) dopamine receptor (Homo sapiens) (UniProt P14416); assay: as §1, with “at” for “at recombinant human”, “D2” for “H3”, “receptor (unknown origin)” for “receptor”; format: functional, cell-based
[7] = biological target: D(3) dopamine receptor (Homo sapiens) (UniProt P35462); assay: Antagonist activity at D3 receptor (unknown origin)
[8] = biological target: D(1B) dopamine receptor (Homo sapiens) (UniProt P21918); assay: Agonist activity at Gs-coupled D5 receptor (unknown origin) expressed in HEK293T cells assessed as inhibition of forskolin-stimulated cAMP accumulation preincubated for 10 to 15 followed by forskolin-stimulation by Glo-sensor assay; format: functional, cell-based
[9] = Apparent clearance in C57BL/6J mouse serum at 20 mg/kg, po by LC-MS/MS analysis; format: ADME, organism-based
Outline: (§2)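 Male C57BL/6J mice (6-8 weeks, 20 ± 5 g) fasted overnight (12-16 h) got a single 20 mg/kg oral dose as 2.5 mg/mL suspension in 1% w/v gum acacia; n=5 per time point. Serum and brain (PBS homogenate 1:6 w/v) sampled up to 24 h. Parent and demethylated metabolite quantified by LC-MS/MS after liquid-liquid extraction (C18, MRM, phenacetin internal standard; linear 0.25-200 ng/mL). Two-compartment open model fit.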

[10] = Half life in C57BL/6J mouse serum assessed as 4-(2-Amino-8-methyl-5,6,7,8-tetrahydroquinazolin-4-yl)phenol level at 20 mg/kg, po by LC-MS/MS analysis; format: ADME, organism-based; details: in vivo; outline: as §2
[11] = Half life in C57BL/6J mouse brain assessed as 4-(2-Amino-8-methyl-5,6,7,8-tetrahydroquinazolin-4-yl)phenol level at 20 mg/kg, po by LC-MS/MS analysis; format: ADME, organism-based; details: in vivo; outline: as §2
[12] = Ratio of AUClast in C57BL/6J mouse brain to AUClast in C57BL/6J mouse serum; format: ADME
Outline: (§3)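 Male C57BL/6J mice (6–8 weeks) were fasted 12–16 h, then given a single oral dose of 20 mg/kg as a 2.5 mg/mL suspension in 1% gum acacia/water (n=5 per time point). Serum and brain (homogenised 1:6 in PBS) were sampled up to 24 h. Parent and demethylated metabolite were measured by LC-MS/MS (range 0.25–200 ng/mL). AUC ran to the last observation.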

[13] = Ratio of AUClast in C57BL/6J mouse serum assessed as 4-(2-Amino-8-methyl-5,6,7,8-tetrahydroquinazolin-4-yl)phenol level to AUClast in C57BL/6J mouse serum; format: ADME; outline: as §3
[14] = Fraction unbound in C57BL/6J mouse brain by equilibrium dialysis method; format: ADME, tissue-based
Outline: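 Plasma protein binding and unbound fraction in mouse brain tissue homogenate measured by equilibrium dialysis.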

[15] = Ratio of fCmax in C57BL/6J mouse brain to IC50 for recombinant human Gi-coupled H3 receptor expressed in HEK293T cells assessed as reduction in histamine-induced inhibition of forskolin-stimulated cAMP accumulation; format: cell-based
Outline: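 Fasted male C57BL/6J mice received a single oral dose of 20 mg/kg in gum acacia suspension. Brain Cmax came from LC-MS/MS of brain homogenate. Unbound brain fraction was measured by equilibrium dialysis of brain tissue homogenate. Unbound Cmax, converted to nM, was divided by the H3R antagonist IC50 from the GloSensor cAMP assay in transfected HEK293T cells.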

[16] = test system: Mus musculus; assay: Anorexic effect in high fat diet-induced obese C57BL/6J mouse model assessed as reduction in cumulative food intake at 20 mg/kg, po pretreated for 30 mins followed by food addition measured after 4 hrs relative to control; format: functional; parameters: scale not given: the % may be the effect or the level left
Outline: (§4)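 Mice starved 12 h (8:00 am to 8:00 pm) with water available, then housed singly. Compound given orally in 5% gum acacia in normal saline; vehicle group received the same. Cumulative food intake measured over 4 h of the night phase (9:00 pm to 1:00 am), starting 30 min after dosing. Antagonism arms: imitet 5 mg/kg i.p. 30 min before compound, or α-methyl-DL-histidine 20 mg/kg i.p. 2 h before.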

[17] = test system: Mus musculus; assay: Anorexic effect in 12 hrs fasted db/db-induced obese C57BL/6J mouse model assessed as reduction in cumulative food intake at 20 mg/kg, po pretreated for 30 mins followed by food addition measured after 4 hrs in presence of histidine decarboxylase inhibitor alpha-MDLH; format: functional, organism-based; outline: as §4
[18] = test system: Mus musculus; assay: Anti-obesity activity in 16 hrs fasted db/db-induced obese C57BL/6J mouse model assessed as change in blood HDL level at 20 mg/kg, po measured after 6 weeks; format: functional, organism-based
[19] = test system: Mus musculus; assay: Anti-obesity activity in 16 hrs fasted db/db-induced obese C57BL/6J mouse model assessed as change in blood total cholesterol level at 20 mg/kg, po measured after 6 weeks; format: functional, organism-based
[20] = test system: Mus musculus; assay: Anti-obesity activity in high fat diet-induced obese C57BL/6J mouse model assessed as change in blood total cholesterol level at 10 to 20 mg/kg, po measured after 6 weeks; format: functional, organism-based
Outline: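 At the end of treatment (six weeks HFD, four weeks db/db), mice euthanized with avertin 350 mg/kg. Blood taken by cardiac puncture into 3.8% sodium citrate. Plasma separated at 4000 rpm and stored at -80 °C. TG, TC, HDLc and LDLc measured on a bio-analyzer.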

T1 sequence (P25021 whole entry): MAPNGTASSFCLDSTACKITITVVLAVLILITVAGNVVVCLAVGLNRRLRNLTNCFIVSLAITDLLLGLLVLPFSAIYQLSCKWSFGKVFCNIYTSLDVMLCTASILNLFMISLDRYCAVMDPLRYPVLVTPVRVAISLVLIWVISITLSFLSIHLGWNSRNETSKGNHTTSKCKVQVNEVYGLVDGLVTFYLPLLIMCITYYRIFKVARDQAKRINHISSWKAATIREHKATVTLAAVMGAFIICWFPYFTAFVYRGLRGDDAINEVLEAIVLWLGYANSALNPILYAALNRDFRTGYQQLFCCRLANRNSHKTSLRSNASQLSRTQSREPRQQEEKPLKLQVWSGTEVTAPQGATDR
Chain of Histamine H3 receptor (Q9Y5N1 whole entry): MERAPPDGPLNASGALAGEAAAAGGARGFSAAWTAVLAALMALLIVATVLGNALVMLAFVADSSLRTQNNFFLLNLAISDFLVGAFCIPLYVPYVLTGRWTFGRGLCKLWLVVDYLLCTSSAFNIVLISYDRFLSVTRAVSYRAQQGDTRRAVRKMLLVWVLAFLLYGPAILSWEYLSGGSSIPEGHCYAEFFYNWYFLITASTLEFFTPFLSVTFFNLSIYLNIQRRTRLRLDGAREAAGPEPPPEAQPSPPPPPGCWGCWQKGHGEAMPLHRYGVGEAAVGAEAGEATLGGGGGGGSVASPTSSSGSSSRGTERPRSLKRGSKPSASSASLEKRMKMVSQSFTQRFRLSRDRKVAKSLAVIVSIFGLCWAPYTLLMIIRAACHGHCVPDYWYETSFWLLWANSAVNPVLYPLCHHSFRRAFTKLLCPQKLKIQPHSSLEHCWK
Chain of D(1B) dopamine receptor (Homo sapiens) (P21918 whole entry): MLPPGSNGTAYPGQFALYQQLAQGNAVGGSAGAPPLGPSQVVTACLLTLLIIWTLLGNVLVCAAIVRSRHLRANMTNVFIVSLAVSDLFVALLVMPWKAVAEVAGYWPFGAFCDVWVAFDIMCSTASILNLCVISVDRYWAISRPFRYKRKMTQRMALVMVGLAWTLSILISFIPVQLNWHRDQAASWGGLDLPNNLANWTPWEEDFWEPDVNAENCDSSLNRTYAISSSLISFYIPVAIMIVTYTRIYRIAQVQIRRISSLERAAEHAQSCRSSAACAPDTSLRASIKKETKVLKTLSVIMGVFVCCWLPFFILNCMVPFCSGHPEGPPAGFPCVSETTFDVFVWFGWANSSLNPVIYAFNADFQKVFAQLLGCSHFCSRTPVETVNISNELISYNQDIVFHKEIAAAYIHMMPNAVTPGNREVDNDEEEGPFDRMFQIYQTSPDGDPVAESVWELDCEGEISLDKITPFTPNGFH
Chain of Histamine H4 receptor (Homo sapiens) (Q9H3N8 whole entry): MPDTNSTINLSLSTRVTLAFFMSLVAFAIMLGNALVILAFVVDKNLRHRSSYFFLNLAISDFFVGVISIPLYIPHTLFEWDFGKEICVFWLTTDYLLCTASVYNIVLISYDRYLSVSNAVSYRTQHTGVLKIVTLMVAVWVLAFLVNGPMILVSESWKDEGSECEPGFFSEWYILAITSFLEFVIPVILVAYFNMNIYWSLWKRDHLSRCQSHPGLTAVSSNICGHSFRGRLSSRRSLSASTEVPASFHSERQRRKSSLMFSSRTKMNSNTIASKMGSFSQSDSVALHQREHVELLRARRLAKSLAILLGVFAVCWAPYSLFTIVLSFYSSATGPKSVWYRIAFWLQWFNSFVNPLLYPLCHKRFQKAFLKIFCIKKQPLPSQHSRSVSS
Chain of Histamine H1 receptor (Homo sapiens) (P35367 whole entry): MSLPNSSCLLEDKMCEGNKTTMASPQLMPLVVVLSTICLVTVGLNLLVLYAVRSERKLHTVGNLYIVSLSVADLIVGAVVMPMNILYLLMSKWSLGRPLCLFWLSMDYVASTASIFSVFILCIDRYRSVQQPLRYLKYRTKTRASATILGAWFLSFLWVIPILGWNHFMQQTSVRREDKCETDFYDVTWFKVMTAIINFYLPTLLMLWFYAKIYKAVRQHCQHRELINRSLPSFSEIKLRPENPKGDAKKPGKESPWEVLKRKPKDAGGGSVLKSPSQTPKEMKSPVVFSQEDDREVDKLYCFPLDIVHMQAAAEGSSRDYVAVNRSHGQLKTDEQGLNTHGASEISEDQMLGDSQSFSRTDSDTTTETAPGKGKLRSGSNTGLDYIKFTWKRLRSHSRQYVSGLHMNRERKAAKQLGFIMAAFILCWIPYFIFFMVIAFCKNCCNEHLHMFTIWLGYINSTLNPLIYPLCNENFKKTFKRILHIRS
Chain of D(3) dopamine receptor (Homo sapiens) (P35462 whole entry): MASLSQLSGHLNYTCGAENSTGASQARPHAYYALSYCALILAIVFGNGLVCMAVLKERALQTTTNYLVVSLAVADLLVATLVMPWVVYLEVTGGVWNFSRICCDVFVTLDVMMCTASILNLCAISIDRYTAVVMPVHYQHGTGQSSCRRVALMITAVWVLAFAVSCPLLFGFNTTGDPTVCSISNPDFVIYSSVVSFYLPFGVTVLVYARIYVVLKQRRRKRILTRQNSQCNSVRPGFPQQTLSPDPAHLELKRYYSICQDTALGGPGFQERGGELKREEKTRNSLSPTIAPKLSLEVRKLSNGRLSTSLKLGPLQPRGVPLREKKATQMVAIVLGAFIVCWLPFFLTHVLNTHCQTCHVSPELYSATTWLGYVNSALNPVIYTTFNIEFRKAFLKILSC
Chain of D(2) dopamine receptor (Homo sapiens) (P14416 whole entry): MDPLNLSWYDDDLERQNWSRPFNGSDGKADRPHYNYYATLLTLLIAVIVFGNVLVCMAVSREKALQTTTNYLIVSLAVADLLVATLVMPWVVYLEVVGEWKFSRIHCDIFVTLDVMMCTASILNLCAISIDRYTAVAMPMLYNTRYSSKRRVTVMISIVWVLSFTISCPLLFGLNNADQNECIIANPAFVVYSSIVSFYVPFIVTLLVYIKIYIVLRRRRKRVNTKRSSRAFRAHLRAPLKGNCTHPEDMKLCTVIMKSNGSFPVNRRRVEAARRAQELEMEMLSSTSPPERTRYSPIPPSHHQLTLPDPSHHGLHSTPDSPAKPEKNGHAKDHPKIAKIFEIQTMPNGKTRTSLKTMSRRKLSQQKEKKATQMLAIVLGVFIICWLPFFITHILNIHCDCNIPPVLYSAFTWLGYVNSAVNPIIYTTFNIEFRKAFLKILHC

## COc1ccc(-c2nc(N)nc3c2CCCC3C)cc1 (racemic)
[1]
  Activity: < 50%
[2]
  EC50: Not Active
  INH: > 10 µM
[3]
  IC50: 40 nM
[4]
  inhibition: inactive
[5]
  Activity: inactive
[6]
  inhibition: inactive
[7]
  inhibition: inactive
[8]
  INH: > 10 µM
[9]
  CL/F: 172 mL/min/kg
[10]
  t1/2: 2.1 h
[11]
  t1/2: 1.2 h
[12]
  Ratio AUC: 16.2%
[13]
  Ratio AUC: 85.8%
[14]
  fraction unbound: 0.284
[15]
  Ratio: 8.3
[16]
  Activity: 28%
[17]
  Activity: inactive
[18]
  Activity: inactive
[19]
  Activity: inactive
[20]
  Activity: inactive
